Only some compounds are listed: those with a hit (about 2.4% of all), similar ones and a draw of the others.
ARNT TACC3 PPI: disrupts binding between human ARNT and TACC3; inhibition, % at 9.99 µM; AlphaScreen His-ARNT PAS-B/GST-TACC3 binding, luminescence; TACC3 fragment carries E629A point mutation; Q9Y6A5; 0.66% of 390,000 active;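 active = mean inhibition of replicates at least 50% and at least half of replicates each reaching 50%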
CASP6 VEID inh: inhibitors of human caspase-6. 0.53% of 350,000 active. purified caspase-6, Z-VEID-R110 cleavage fluorescence. inhibition, % at 12.5 µM. AID 686996;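 active = mean inhibition across replicates at least about 35%, with every replicate also reaching that limit, limit read from the data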
Target sequence (P55212 24-179 limits assumed): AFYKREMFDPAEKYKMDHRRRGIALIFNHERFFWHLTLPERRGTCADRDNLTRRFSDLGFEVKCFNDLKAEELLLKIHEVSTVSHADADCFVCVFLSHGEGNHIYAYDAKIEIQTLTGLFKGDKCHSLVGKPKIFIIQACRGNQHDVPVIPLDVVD
Target sequence (P55212 194-293 limits assumed): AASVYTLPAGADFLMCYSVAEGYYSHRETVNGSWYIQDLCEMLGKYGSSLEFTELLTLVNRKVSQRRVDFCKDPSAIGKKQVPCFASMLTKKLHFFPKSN
PGC1a acetyl inh: lowers PGC1a acetylation signal in U2OS cells | AlphaScreen anti-acetyl-lysine; with virally co-expressed GCN5 acetyltransferase | 0.17% of 350,000 active | inhibition, % at 15.6 µM | AID 651687;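 active = every replicate shows inhibition of at least 40%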
ERAP1 HTS inh: inhibitors of human ERAP1 aminopeptidase; recombinant ERAP1, Leu-AMC fluorescence, 60 min; AID 652197; inhibition, % at 10.7 µM; Q9NZ08; 0.15% of 340,000 active;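 active = mean replicate inhibition of at least 30%, or all replicates individually reaching that 30% level; inactive = mean below 30% and not every replicate reaching it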
S100A4 inh HTS: blocks human S100A4 binding to myosin IIA peptide; S100A4/TAMRA-MyoIIA peptide fluorescence polarization; inhibition, % at 10.7 µM; 0.14% of 360,000 active; AID 652163; P26447;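 active = mean inhibition of at least 70% across replicates, with every replicate also reaching that level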
Target sequence (P26447 whole entry, looked up): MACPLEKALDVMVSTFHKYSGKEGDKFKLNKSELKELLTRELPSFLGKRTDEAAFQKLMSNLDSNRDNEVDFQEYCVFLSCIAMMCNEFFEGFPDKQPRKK
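Material: S100A4 monomer protein / Buffer or medium: 50 mM HEPES pH 7.2, 10 mM CaCl2, 100 mM KCl / Times: 5 min incubation before reading / Benchmarks: neutral control DMSO, positive control TFP / Reagent: labelled myosin peptide probe, 5 nM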
rRNA inh HTS: inhibitors of bacterial rRNA selective over humanized ribosomes; E. coli WT GFP vs humanized-ribosome RFP mutants, fluorescence, 24 h; hits give low values; DMSO median 0, no signal -100; GFP signal change (wild-type ribosome), % (no concentration beside the values); 1.6% of 350,000 active; AID 720706;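 active = significant combined selectivity score with lowered wild-type GFP, culture density cut under 30%, mutant RFP and density less affected; inactive = any of these conditions unmet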
Large screens that a line does not name were inactive.

COc1ccc(CN2C(=O)c3cccnc3C2=O)cc1S(=O)(=O)NCc1ccccc1	ARNT TACC3 PPI 48
COc1ccc(C(=O)NCC(c2ccco2)N2CCCC2)cc1S(=O)(=O)N1CCCCC1C (stereo unspecified)	CASP6 VEID inh 52.6
CCC(=O)N[C@@H]1CC[C@@H](CCn2cc(C3CC3)nn2)O[C@@H]1CO	none
CCCNC(=O)N1CC2(CCN(C(=O)c3cccnc3)CC2)c2c([nH]c3cc(OC)ccc23)[C@@H]1CO	none (no result: ARNT TACC3 PPI, PGC1a acetyl inh)
COC(=O)CC1OCC=C2CN3CCC45C6=CC(=O)C(=O)C([N+](=O)[O-])=C6NC4C1C2CC35 (stereo unspecified)	CASP6 VEID inh 69 (no result: ARNT TACC3 PPI)
CC(=O)c1c(C)[nH]c(C(=O)COC(=O)c2cc(S(=O)(=O)N(C)c3ccccc3)ccc2Cl)c1C	rRNA inh HTS -27.8 (no result: PGC1a acetyl inh)
O=C(Nc1ccc(NC(=O)N2CCN(c3ccccc3O)CC2)cc1)N1CCN(c2ccccc2O)CC1	rRNA inh HTS -19.8 (no result: ARNT TACC3 PPI, PGC1a acetyl inh)
COc1ccc(S(=O)(=O)Nc2ccc3c(c2)C(=O)N([C@H](C)CO)C[C@H](C)[C@H](CN(C)C)OCCCC[C@H](C)O3)cc1	none
CCc1ccc(-n2c(SCC(=O)NC3CCS(=O)(=O)C3)nc3ccccc3c2=O)cc1 (stereo unspecified)	CASP6 VEID inh 44.8
CCN(CC)S(=O)(=O)c1ccc(Cl)c(C(=O)NCc2ccco2)c1	none (no result: PGC1a acetyl inh)
CC(=O)Nc1cccc2c1Cc1cc([N+](=O)[O-])ccc1-2	rRNA inh HTS -19
C[C@@H](O)C#Cc1ccc2c(c1)O[C@H](CN(C)CC1CC1)[C@@H](C)CN([C@@H](C)CO)S2(=O)=O	none (no result: ARNT TACC3 PPI, CASP6 VEID inh, ERAP1 HTS inh, S100A4 inh HTS)
Clc1ccc(-c2csc(N/N=C\c3cccnc3)n2)cc1	rRNA inh HTS -21 (no result: PGC1a acetyl inh)
COc1cc(CNc2nnnn2C)ccc1OCc1c(F)cccc1Cl	none (no result: PGC1a acetyl inh, ERAP1 HTS inh)
CO[C@@H]1CN(C)C(=O)c2ccc(NC(=O)c3cc(C)on3)cc2OC[C@@H](C)N(CC2CC2)C[C@H]1C	none (no result: ARNT TACC3 PPI)
C[C@H](CO)N1C[C@H](C)[C@@H](CN(C)C(=O)CC2CC2)Oc2cc(-c3cccnc3)ccc2S1(=O)=O	none
CC(=O)c1cc(O)c2ccccc2c1O	CASP6 VEID inh 38
O=[N+]([O-])c1ccc(NN=Cc2ccc(O)cc2O)nc1	rRNA inh HTS -21.7
O=C(/C=C/c1ccccc1)N(Cc1cccc(Cl)c1)C1CCS(=O)(=O)C1 (stereo unspecified)	rRNA inh HTS -35.4
CN(C)CCCNC(=O)C[C@H]1C=C[C@H](NS(=O)(=O)c2ccc(F)cc2)[C@H](CO)O1	none
CS(=O)(=O)Nc1ccc2c(c1)[C@H]1C[C@@H](CC(=O)NCCN3CCCCC3)O[C@@H](CO)[C@H]1O2	none
CCOC(=O)C1=Nc2ccccc2C1=[N+]=[N-]	PGC1a acetyl inh 44.9 (no result: CASP6 VEID inh, ERAP1 HTS inh, S100A4 inh HTS, rRNA inh HTS)
O=C(O)CN1C(=O)/C(=C\c2ccccc2OCc2ccccc2)SC1=S	none (no result: ARNT TACC3 PPI, PGC1a acetyl inh)
O=C(CCCn1c(SCc2cc(=O)n3cc(Cl)ccc3n2)nc2ccccc2c1=O)NCC1CCCO1 (stereo unspecified)	none (no result: ERAP1 HTS inh)
CCCN1CCN(CCCNC(=O)C(CC)n2nc(C)c3sc4ccccc4c3c2=O)CC1 (stereo unspecified)	S100A4 inh HTS 112.7
C[C@H]1CN([C@@H](C)CO)C(=O)c2cc(C#CC(C)(C)O)cnc2O[C@@H]1CN(C)C(=O)C1CCC1	PGC1a acetyl inh 101
CC(C)CC#Cc1cnc2c(c1)C(=O)N([C@H](C)CO)C[C@@H](C)[C@H](CN(C)S(C)(=O)=O)O2	S100A4 inh HTS 95 (no result: PGC1a acetyl inh)
O=C(COc1ccc(F)cc1Cl)Nc1nc(-c2ccccn2)cs1	ARNT TACC3 PPI 48.2
CCOc1ccc(Br)cc1S(=O)(=O)Nc1cccc(S(=O)(=O)Nc2ccccc2C(=O)O)c1	none (no result: PGC1a acetyl inh)
Cc1ccc(S(=O)(=O)N2CCOCC2)cc1C(=O)Nc1nc(-c2ccccn2)cs1	ARNT TACC3 PPI 75.5 (no result: PGC1a acetyl inh)
COc1cccc(CNC(=O)C[C@H]2CC[C@H](NC(C)=O)[C@@H](CO)O2)c1	none
C/C=C/c1ccc([C@H]2[C@H](CO)N3C(=O)CN(Cc4ccccc4)C[C@@H]23)cc1	none (no result: ARNT TACC3 PPI)
Cc1n[nH]c(C)c1N=Nc1ccc(Br)cc1	rRNA inh HTS -35.9
Cc1ccc2c(Cl)c(C)c(N3CCCC3)nc2n1	rRNA inh HTS -36
Cc1ccc(NC(=S)Nc2ccc(OC(F)F)c(Cl)c2)cc1Cl	none
O=C(COc1cc2oc(=O)c3c(c2cc1Cl)CCC3)NCCCn1ccnc1	rRNA inh HTS -17 (no result: PGC1a acetyl inh)
O=c1cc(CSc2nc(NCc3ccccc3)c3ccccc3n2)nc2ccc(Cl)cn12	rRNA inh HTS -32
Cc1cc(C)nc(NC(=O)/C=C/c2cccs2)c1	rRNA inh HTS -26.6
O=C(NNC(=O)c1cc2cc(OC(F)(F)F)ccc2[nH]1)c1cccc(C(F)(F)F)c1	rRNA inh HTS -21.1 (no result: PGC1a acetyl inh)
Cc1cccc(-n2c(=O)cc(N3CCN(c4ccc(F)cc4)CC3)[nH]c2=O)c1	PGC1a acetyl inh 54.9
O=C(C[C@H]1CC[C@@H]2[C@H](COC[C@@H](O)CN2Cc2cc(F)ccc2F)O1)N[C@H]1CCN(Cc2ccccc2)C1	none
COc1ccc(C2N(c3ccc(Cl)cc3)C(=O)C3CCCN32)cc1 (stereo unspecified)	ARNT TACC3 PPI 30 (no result: PGC1a acetyl inh)
COc1ccc(S(=O)(=O)Nc2cccc3c2O[C@H](CN(C)C(=O)Nc2cccc4ccccc24)[C@@H](C)CN([C@H](C)CO)C3=O)cc1	none (no result: ARNT TACC3 PPI, CASP6 VEID inh, ERAP1 HTS inh, S100A4 inh HTS)
COC(=O)c1c(C)[nH]c(C(=O)C(C)OC(=O)C2CC(=O)N(c3ccc(C)cc3)C2)c1C (stereo unspecified)	rRNA inh HTS -22.7
CCCCCCc1c(C)c2ccc(OCC(=O)N[C@@H](Cc3ccccc3)C(=O)O)cc2oc1=O	ERAP1 HTS inh 32 (no result: rRNA inh HTS)
OC[C@H]1[C@@H](c2ccc(C#CC3(O)CCCC3)cc2)[C@@H]2CN(Cc3ccccc3F)CCCCN12	none
COCC(=O)N1CC(=O)N2[C@@H](CO)[C@H](c3ccc(-c4ccncc4)cc3)[C@@H]2C1	PGC1a acetyl inh 102.2 (no result: ARNT TACC3 PPI)
COc1ccc(NC(=O)Nc2ccc3c(c2)CC(=O)N([C@@H](C)CO)C[C@@H](C)[C@H](CN(C)Cc2ccccc2)O3)cc1	S100A4 inh HTS 95.6
Cn1cc(/C=C2\SC(=O)N(c3ccccc3)C2=O)c2ccccc21	none (no result: CASP6 VEID inh, PGC1a acetyl inh, ERAP1 HTS inh, S100A4 inh HTS, rRNA inh HTS)
COc1ccc(S(=O)(=O)Nc2ccc3c(c2)CC(=O)N([C@H](C)CO)C[C@H](C)[C@H](CN(C)C(=O)Nc2ccc(F)cc2)O3)cc1	none (no result: CASP6 VEID inh, ERAP1 HTS inh, S100A4 inh HTS)
COc1ccccc1C(=O)Nc1ccc2c(c1)nc1n2CCN(C2CCCCC2)C1	rRNA inh HTS -18
C[C@H]1CN([C@@H](C)CO)S(=O)(=O)c2ccc(-c3ccc(C(=O)N(C)C)cc3)cc2O[C@H]1CN(C)Cc1ccccc1C(=O)O	none
CCCNC(=O)N1CC2(CN(C(=O)C3CCOCC3)C2)c2c([nH]c3cc(OC)ccc23)[C@@H]1CO	none (no result: ARNT TACC3 PPI)

Screens deposited in PubChem BioAssay by Broad Institute.
